Assay results: publication PMC3132207 (Journal of medicinal chemistry, 2011)

Tests used:
[1] = biological target: heteromeric rod CNG channels consisting of CNGA1 and CNGB1 subunits (Bos taurus, UniProt Q00194+Q28181); assay type: cell-based; settings: 20 µM blocker, Vm = +50 mV
proteinase K = proteinase K (Parengyodontium album, UniProt P06873); assay: In vitro hydrolysis by proteinase K; assay type: in vitro ADME, Engyodontium album; settings: 50 µM compound, 37 °C
chymotrypsin = chymotrypsin (Bos taurus, UniProt P00766); assay: In vitro hydrolysis by chymotrypsin; assay type: in vitro ADME; settings: 50 µM compound, 37 °C
Method in brief: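 Hydrolysis was followed by diode-array UV absorbance at the product peak wavelength, starting on compound addition. Runs were in triplicate. Enzyme activity was confirmed separately with 90 µM 4-nitrophenyl acetate in 0.1 M HEPES, pH 6.5, 37 °C, read at 404 nm for 10 min.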

[2] = biological target: butyrylcholinesterase purified from human blood serum (Homo sapiens, UniProt P06276); assay: In vitro hydrolysis by serum cholinesterase; assay type: in vitro ADME; settings: even after 24 h incubations
Sequence of butyrylcholinesterase purified from human blood serum (P06276 29-602): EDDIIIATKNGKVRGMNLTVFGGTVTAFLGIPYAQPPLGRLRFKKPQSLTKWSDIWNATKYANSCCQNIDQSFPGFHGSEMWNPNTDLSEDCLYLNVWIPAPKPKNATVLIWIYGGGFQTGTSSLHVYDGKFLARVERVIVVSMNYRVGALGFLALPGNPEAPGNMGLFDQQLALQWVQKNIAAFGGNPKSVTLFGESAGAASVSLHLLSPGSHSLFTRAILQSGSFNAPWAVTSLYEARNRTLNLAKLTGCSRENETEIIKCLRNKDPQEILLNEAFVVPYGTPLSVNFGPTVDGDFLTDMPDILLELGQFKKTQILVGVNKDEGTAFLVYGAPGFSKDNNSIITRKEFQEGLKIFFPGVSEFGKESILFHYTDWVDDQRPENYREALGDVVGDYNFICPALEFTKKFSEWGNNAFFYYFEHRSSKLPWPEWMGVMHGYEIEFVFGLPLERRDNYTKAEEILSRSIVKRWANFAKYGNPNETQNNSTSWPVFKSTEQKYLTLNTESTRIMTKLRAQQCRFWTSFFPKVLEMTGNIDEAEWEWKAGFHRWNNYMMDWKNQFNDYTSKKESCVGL

Sequence of proteinase K (P06873 106-384): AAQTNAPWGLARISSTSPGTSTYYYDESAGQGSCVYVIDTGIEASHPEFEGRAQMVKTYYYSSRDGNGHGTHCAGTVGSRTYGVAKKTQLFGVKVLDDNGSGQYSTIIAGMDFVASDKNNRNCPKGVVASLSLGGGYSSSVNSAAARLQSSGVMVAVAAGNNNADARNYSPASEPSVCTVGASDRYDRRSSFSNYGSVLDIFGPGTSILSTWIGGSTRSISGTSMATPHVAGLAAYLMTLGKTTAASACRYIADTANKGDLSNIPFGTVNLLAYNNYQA
Sequence of heteromeric rod CNG channels consisting of CNGA1 and CNGB1 subunits (Q00194 whole entry): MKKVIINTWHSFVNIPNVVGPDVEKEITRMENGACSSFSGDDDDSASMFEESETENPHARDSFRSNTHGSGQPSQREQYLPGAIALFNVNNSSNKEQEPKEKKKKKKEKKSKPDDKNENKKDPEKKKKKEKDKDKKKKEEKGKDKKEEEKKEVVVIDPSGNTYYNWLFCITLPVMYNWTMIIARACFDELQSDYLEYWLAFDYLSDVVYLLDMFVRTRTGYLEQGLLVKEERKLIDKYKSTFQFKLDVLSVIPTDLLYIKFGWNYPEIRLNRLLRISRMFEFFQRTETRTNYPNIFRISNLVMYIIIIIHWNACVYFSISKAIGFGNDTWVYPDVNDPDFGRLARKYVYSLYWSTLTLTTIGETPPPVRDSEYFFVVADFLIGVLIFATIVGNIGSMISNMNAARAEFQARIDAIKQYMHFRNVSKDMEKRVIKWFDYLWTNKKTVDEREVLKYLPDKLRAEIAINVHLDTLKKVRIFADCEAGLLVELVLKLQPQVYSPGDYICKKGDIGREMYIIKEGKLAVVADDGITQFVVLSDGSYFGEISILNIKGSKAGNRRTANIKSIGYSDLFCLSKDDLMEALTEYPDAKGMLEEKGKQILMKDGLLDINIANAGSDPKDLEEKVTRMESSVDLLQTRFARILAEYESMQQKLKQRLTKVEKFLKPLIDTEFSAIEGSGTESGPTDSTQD
Sequence of heteromeric rod CNG channels consisting of CNGA1 and CNGB1 subunits (Q28181 whole entry): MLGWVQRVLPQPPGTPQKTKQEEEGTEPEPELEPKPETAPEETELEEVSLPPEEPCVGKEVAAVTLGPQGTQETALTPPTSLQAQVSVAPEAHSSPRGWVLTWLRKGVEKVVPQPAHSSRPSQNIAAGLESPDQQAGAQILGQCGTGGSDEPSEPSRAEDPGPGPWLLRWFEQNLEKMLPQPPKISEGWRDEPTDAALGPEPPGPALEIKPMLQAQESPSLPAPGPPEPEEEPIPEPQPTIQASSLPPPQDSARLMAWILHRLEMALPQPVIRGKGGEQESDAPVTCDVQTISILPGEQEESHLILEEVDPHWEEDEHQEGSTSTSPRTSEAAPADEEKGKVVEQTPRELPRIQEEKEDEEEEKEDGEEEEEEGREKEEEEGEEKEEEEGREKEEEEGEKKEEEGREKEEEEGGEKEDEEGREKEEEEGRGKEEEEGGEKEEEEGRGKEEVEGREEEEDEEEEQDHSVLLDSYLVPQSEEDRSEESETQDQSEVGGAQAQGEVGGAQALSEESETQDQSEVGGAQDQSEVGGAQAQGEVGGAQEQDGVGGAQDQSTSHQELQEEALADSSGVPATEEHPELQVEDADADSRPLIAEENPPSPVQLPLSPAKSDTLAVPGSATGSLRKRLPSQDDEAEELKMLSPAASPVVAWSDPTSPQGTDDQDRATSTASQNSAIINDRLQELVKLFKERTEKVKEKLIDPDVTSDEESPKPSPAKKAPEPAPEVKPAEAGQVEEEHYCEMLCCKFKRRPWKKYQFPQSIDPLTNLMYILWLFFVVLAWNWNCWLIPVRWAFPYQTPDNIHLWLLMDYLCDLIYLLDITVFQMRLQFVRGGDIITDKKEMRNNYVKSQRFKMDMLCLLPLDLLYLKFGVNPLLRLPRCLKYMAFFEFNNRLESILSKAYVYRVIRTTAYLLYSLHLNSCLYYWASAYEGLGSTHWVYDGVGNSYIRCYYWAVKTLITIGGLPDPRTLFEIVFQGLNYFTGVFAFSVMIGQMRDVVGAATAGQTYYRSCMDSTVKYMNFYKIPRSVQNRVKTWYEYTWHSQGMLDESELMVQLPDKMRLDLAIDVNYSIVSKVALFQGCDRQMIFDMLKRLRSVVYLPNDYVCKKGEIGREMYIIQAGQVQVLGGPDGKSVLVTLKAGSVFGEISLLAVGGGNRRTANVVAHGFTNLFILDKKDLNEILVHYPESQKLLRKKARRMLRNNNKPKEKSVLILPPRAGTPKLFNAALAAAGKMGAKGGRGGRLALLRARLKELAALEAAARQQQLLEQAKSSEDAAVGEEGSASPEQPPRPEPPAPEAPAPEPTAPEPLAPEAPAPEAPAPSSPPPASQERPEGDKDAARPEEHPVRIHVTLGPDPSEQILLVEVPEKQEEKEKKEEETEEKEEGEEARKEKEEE

Row | SMILES | block of 2 mM cGMP-induced currents [1] [%] | hydrolysis by proteinase K (proteinase K) | hydrolysis by chymotrypsin (chymotrypsin) | hydrolysis product detection by butyrylcholinesterase [2]
1 | COc1ccc([C@H]2Sc3ccccc3N(CCN(C)C)C(=O)[C@H]2OC(C)=O)cc1 (relative stereo) [l-cis-diltiazem] | 74.2 ± 5.8 |  |  | 
2 | CCCCNc1ccc(C(=O)NCCN(C)C)cc1 [Compound 6, 4-(Butylamino)-N-(2-(dimethylamino)ethyl)benzamide] |  | resistant | resistant | 
3 | CCCCCCCCNc1ccc(C(=O)NCCN(C)C)cc1 [Compound 7, 4-(Octylamino)-N-(2-(dimethylamino)ethyl)benzamide] |  | resistant | resistant | 
4 | CCCCNc1ccc(C(=S)NCCN(C)C)cc1 [Compound 8, 4-(Butylamino)-N-(2-(dimethylamino)ethyl)benzothioamide] |  | completely resistant | completely resistant | much too stable for our system to detect any hydrolysis product
5 | CCCCCCCCNc1ccc(C(=S)NCCN(C)C)cc1 [Compound 9, 4-(Octylamino)-N-(2-(dimethylamino)ethyl)benzothioamide] |  | completely resistant | completely resistant | much too stable for our system to detect any hydrolysis product
